From ChEMBL document CHEMBL1811756, “Discovery of novel c-Met kinase inhibitors bearing a thieno[2,3-d]pyrimidine or furo[2,3-d]pyrimidine scaffold” (Bioorg Med Chem, 2011) come the findings set out here.

Molecules are shown by their SMILES.

For assay [1], the target named is T1, Hepatocyte growth factor receptor (Homo sapiens, UniProt P08581). Nature of the assay: Inhibition of c-Met at 10 uM after 60 mins by ELISA. The method, boiled down: (§1)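 c-Met tyrosine kinase ELISA with Poly(Glu,Tyr) 4:1 substrate and 10 µM ATP in HEPES pH 7.4 buffer with Mg²⁺/Mn²⁺, run 60 min at 37 °C. Phosphotyrosine was detected with PY99 and an HRP secondary antibody, read at 490 nm. Percent inhibition was measured at a single compound concentration.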

The target in assay [2] is T1, Hepatocyte growth factor receptor. The assay can be described thus: Inhibition of c-Met after 60 mins by ELISA. The method, boiled down: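 ELISA on plates pre-coated with Poly(Glu,Tyr) 4:1 at 20 µg/mL. Detection used anti-phosphotyrosine PY99, then HRP anti-mouse IgG and o-phenylenediamine/H₂O₂, read at 490 nm. IC50 was calculated by the Logit method from ≥3 independent tests at six concentrations each.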
(In an ELISA, binding on a coated surface is turned into a signal by an enzyme label.)

Assay [3] concerns BaF3. Nature of the assay: Antiproliferative activity against […] BAF3 cells expressing TPR-Met assessed as inhibition of cell growth at 10 uM. Format: functional. To be noted: Mus musculus. In short, it runs like this:
(§2)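 BaF3 cells stably expressing TPR-Met were seeded in 96-well plates. Next day they were exposed to compound at 10, 1 or 0.1 µM for 72 h. Growth was read by MTT at A570. Inhibition (%) = [1 − (A570/A570 control)] × 100.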

Assay [4] relates to BaF3. Nature of the assay: Antiproliferative activity against […] BAF3 cells expressing TPR-Met assessed as inhibition of cell growth at 0.1 uM. Format: functional. To be noted: Mus musculus. The method, boiled down: as §2
For assay [5], the system named is BaF3. Nature of the assay: Antiproliferative activity against […] BAF3 cells expressing TPR-Met assessed as inhibition of cell growth at 1 uM. The format is functional. To be noted: Mus musculus. In short, it runs like this: as §2
Assay [6] concerns the target T1, Hepatocyte growth factor receptor. The assay can be described thus: Inhibition of c-Met at 1 uM after 60 mins by ELISA. In short, it runs like this: as §1

T1 sequence (P08581 whole entry): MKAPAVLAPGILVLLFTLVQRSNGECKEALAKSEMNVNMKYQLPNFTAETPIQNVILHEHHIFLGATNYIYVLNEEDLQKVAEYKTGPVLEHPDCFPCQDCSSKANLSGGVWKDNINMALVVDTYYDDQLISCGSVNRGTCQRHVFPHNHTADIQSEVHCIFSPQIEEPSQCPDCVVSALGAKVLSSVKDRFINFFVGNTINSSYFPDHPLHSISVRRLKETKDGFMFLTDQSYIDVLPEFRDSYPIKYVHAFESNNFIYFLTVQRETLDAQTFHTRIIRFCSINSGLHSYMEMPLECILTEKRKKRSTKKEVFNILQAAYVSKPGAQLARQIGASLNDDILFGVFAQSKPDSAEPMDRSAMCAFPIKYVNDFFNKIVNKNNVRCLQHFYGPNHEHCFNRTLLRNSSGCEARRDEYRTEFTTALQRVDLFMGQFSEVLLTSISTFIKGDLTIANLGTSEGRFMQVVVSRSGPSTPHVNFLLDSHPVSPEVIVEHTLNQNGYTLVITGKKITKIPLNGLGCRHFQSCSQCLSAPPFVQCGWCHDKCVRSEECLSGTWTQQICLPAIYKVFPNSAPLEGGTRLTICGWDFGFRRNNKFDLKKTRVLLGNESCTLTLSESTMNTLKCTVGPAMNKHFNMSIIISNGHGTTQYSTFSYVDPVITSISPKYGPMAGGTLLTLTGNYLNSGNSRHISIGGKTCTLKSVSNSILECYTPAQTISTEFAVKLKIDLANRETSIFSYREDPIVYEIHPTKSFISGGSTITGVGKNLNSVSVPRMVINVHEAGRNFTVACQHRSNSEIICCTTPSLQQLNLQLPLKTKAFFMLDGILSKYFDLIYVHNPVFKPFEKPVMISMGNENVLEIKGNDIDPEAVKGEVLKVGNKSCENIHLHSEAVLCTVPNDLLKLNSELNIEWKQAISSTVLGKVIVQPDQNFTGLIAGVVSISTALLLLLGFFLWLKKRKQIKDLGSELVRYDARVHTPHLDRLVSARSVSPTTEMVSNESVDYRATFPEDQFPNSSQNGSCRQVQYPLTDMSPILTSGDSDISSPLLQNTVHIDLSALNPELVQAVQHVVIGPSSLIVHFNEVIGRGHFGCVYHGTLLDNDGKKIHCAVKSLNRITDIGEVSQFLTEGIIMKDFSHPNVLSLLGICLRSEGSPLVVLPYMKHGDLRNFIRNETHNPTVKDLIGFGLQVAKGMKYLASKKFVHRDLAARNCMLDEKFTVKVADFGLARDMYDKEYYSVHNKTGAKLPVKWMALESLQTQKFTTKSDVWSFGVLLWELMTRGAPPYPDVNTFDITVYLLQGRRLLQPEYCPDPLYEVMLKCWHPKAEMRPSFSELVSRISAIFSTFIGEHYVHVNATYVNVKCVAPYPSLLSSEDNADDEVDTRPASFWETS

In the case of `O=C(Nc1ccc(Oc2ncnc3sc4c(c23)CCC4)c(F)c1)c1cccn(-c2ccc(F)cc2)c1=O`, the inhibition (as a rule, the relative decrease from the control value, in per cent) in assay [1] stood at 12.3%. In assay [2], the IC50 (in general, the concentration needed to halve the response being measured) was greater than 10 µM.
For `O=C(Nc1ccc(Oc2ncnc3occ(-c4ccc(F)cc4)c23)c(F)c1)c1cccn(-c2ccc(F)cc2)c1=O`, in assay [3], the inhibition at 10 µM amounted to 76.3%. Also, in assay [1], the inhibition came to 80.9%. For the same compound, the inhibition at 0.1 µM in assay [4] was -4.7%. This compound displayed a concentration for half-maximal inhibition (IC50) in assay [2] of 0.31 µM. Also, the inhibition at 1 µM in assay [5] was -5.8%.
The like results for `O=C(Nc1ccc(Oc2ncnc3occ(-c4cccs4)c23)c(F)c1)c1cccn(-c2ccc(F)cc2)c1=O` were, in that order, -5.4%, 46.6%, -12.1%, greater than 10 µM and -9.3%.
With `Cc1coc2ncnc(Oc3ccc(NC(=O)c4cccn(-c5ccc(F)cc5)c4=O)cc3F)c12`, in assay [1], the inhibition came out at 16.5%. In assay [2], this compound had an IC50 greater than 10 µM.
In the case of `COc1ccc(-c2csc3ncnc(Oc4ccc(NC(=O)c5cccn(-c6ccc(F)cc6)c5=O)cc4F)c23)cc1`, the inhibition at 10 µM in assay [3] amounted to 94.3%. Also, the inhibition in assay [1] came to 90%. Besides, the inhibition at 0.1 µM in assay [4] is -10.1%. For the same compound, the IC50 in assay [2] worked out at 0.0465 µM. The inhibition at 1 µM in assay [5] came to 91.1%.
Taken in the same sequence, the figures for `O=C(Nc1ccc(Oc2ncnc3sccc23)c(F)c1)c1cccn(-c2ccc(F)cc2)c1=O` were 5.3%, 14.3%, -12.8%, greater than 10 µM and -6.5%.
Turning to `O=C(Nc1ccc(Oc2ncnc3sc4c(c23)CCCCC4)c(F)c1)c1cccn(-c2ccc(F)cc2)c1=O`, the inhibition in assay [1] amounted to 23.4%. The IC50 in assay [2] is greater than 10 µM.
With `O=C(Nc1ccc(Oc2ncnc3scc(-c4ccc(F)c(F)c4)c23)c(F)c1)c1cccn(-c2ccc(F)cc2)c1=O`, the inhibition at 10 µM in assay [3] is 89.7%. In addition, the inhibition in assay [1] came to 88.4%. In addition, in assay [4], the inhibition at 0.1 µM was -1.1%. This compound had a 50% inhibitory concentration (IC50) in assay [2] of 0.0657 µM. In assay [5], the inhibition at 1 µM is 13.9%.
On to `CNc1nc(Oc2ccc(NC(=O)c3cccn(-c4ccc(F)cc4)c3=O)cc2F)c2c(-c3ccccc3)coc2n1`, for which the inhibition in assay [6] was less than 50%; in assay [1], 78.2%.
Turning to `Cc1ccc(-c2csc3ncnc(Oc4ccc(NC(=O)c5cccn(-c6ccc(F)cc6)c5=O)cc4F)c23)s1`, the inhibition at 10 µM in assay [3] stood at 95%. In addition, the inhibition in assay [1] is 85.5%. For the same compound, the inhibition at 0.1 µM in assay [4] is -2.3%. For the same compound, inhibition in assay [2] was half-maximal at 0.042 µM (IC50). The inhibition at 1 µM in assay [5] amounted to 60.6%.
Turning to `[N-]=[N+]=Nc1nc(Oc2ccc(NC(=O)c3cccn(-c4ccc(F)cc4)c3=O)cc2F)c2c(-c3ccccc3)coc2n1`, the inhibition in assay [1] is 18.5%. Further, in assay [2], the IC50 was greater than 10 µM.
For `CSc1nc(Oc2ccc(NC(=O)c3cccn(-c4ccc(F)cc4)c3=O)cc2F)c2c(-c3ccccc3)coc2n1`, in assay [3], the inhibition at 10 µM turned out to be 14.9%. Besides, the inhibition in assay [1] is 33.4%. The inhibition at 0.1 µM in assay [4] is 10.3%. Besides, the IC50 in assay [2] is greater than 10 µM. For the same compound, the inhibition at 1 µM in assay [5] was 2%.
As to `O=C(Nc1ccc(Oc2ncnc3scc(-c4ccc(C(F)(F)F)cc4)c23)c(F)c1)c1cccn(-c2ccc(F)cc2)c1=O`, the inhibition in assay [1] is 83.8%. Also, the IC50 in assay [2] is 0.191 µM.
Take `O=C(Nc1ccc(Oc2ncnc3occ(-c4ccccc4)c23)c(F)c1)c1cccn(-c2ccc(F)cc2)c1=O`: the inhibition at 10 µM in assay [3] is 93.7%. The inhibition in assay [1] stood at 84.9%. Further, the inhibition at 0.1 µM in assay [4] is -6.9%. In assay [2], this compound displayed an IC50 of 0.0698 µM. In assay [5], the inhibition at 1 µM turned out to be 14.6%.
Consider `O=C(Nc1ccc(Oc2ncnc3sc(-c4ccccc4)cc23)c(F)c1)c1cccn(-c2ccc(F)cc2)c1=O`, for which the inhibition in assay [1] was found to be 10.6%. This compound yielded an IC50 in assay [2] greater than 10 µM.
Take `COc1nc(Oc2ccc(NC(=O)c3cccn(-c4ccc(F)cc4)c3=O)cc2F)c2c(-c3ccccc3)coc2n1`: the inhibition in assay [1] turned out to be 31.7%. Also, the IC50 in assay [2] is greater than 10 µM.
In the case of `CS(=O)(=O)c1nc(Oc2ccc(NC(=O)c3cccn(-c4ccc(F)cc4)c3=O)cc2F)c2c(-c3ccccc3)coc2n1`, in assay [1], the inhibition was determined as 36.7%. Moreover, in assay [2], the IC50 was greater than 10 µM.
Regarding `O=C(Nc1ccc(Oc2ncnc3scc(-c4ccc(-c5ccccc5)cc4)c23)c(F)c1)c1cccn(-c2ccc(F)cc2)c1=O`, the figures for the inhibition in assay [6] and in assay [1] were less than 50% and 80.4%, respectively.
Consider `O=C(Nc1ccc(Oc2ncnc3scc(-c4ccc(F)cc4)c23)c(F)c1)c1cccn(-c2ccc(F)cc2)c1=O`, for which the inhibition at 10 µM in assay [3] amounted to 92.2%. Besides, the inhibition in assay [1] came out at 71.9%. Moreover, the inhibition at 0.1 µM in assay [4] is 12.9%. In addition, the IC50 in assay [2] turned out to be 0.068 µM. In addition, the inhibition at 1 µM in assay [5] was determined as 30.8%.
As for `Cc1nc(Oc2ccc(NC(=O)c3cccn(-c4ccc(F)cc4)c3=O)cc2F)c2c3c(sc2n1)CCCC3`, in assay [1], the inhibition was found to be 31.2%. Also, the half-inhibitory concentration (IC50) in assay [2] was greater than 10 µM.
Consider `O=C(Nc1ccc(Oc2ncnc3scc(-c4ccc5ccccc5c4)c23)c(F)c1)c1cccn(-c2ccc(F)cc2)c1=O`, for which the figures for the inhibition in assay [6] and in assay [1] were less than 50% and 92.1%, respectively.
`Cc1nc(Oc2ccc(NC(=O)c3cccn(-c4ccc(F)cc4)c3=O)cc2F)c2c(-c3cccs3)coc2n1`: the inhibition at 10 µM in assay [3] was -9.7%. The inhibition in assay [1] stood at 24.3%. The inhibition at 0.1 µM in assay [4] stood at 0.6%. This compound returned an IC50 in assay [2] greater than 10 µM. In addition, the inhibition at 1 µM in assay [5] is -2.8%.
`COc1ccc(-c2csc3ncnc(Oc4ccc(NC(=O)c5cccn(-c6ccc(F)cc6)c5=O)cc4F)c23)cc1OC`: the inhibition in assay [1] stood at 99.9%. This compound yielded an IC50 in assay [2] of 0.123 µM.
